Measured values as given in ChEMBL document CHEMBL3526106, “Cytochrome P450 regulation by α-tocopherol in Pxr-null and PXR-humanized mice” (Drug Metab Dispos, 2013).

How the values were obtained:
Parameters in all cases: dose 500 mg/kg
Cyp2c55 [1] = experiment: Induction of Cyp2c55 gene expression in male PXR-humanized mouse liver at 500 mg/kg for 7 to 14 days dosed through vitamin E-deficient base diet by qPCR method; type: ADME, organism-based; conditions: po, read-out: FC
In short: (§1)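 Male mice on vitamin E deficient diet, switched at eight weeks to the same diet with 500 mg/kg DL-α-tocopheryl acetate (controls kept deficient); killed at nine or 10 weeks, livers flash frozen. Hepatic mRNA by SYBR Green qPCR with 25 ng cDNA and 150 nM primers, triplicate reactions; comparative threshold cycle method against β-actin, fold change versus deficient diet; mean ± SEM, two-tailed t-test.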

Mus musculus [2] = experiment: Induction of Cyp4f18 gene expression in male PXR null mouse liver at 500 mg/kg for 7 to 14 days dosed through vitamin E-deficient base diet by qPCR method; type: ADME, organism-based; conditions: in vivo, po
In short: (§2)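 Male mice (wild-type, Pxr-null, hPXR; NCI-bred) on vitamin E-deficient diet from 3 weeks of age; at 8 weeks half switched to same base diet supplemented with 500 mg/kg DL-α-tocopheryl acetate, rest kept deficient. Livers harvested at 9 and 10 weeks. qPCR: 25 ng cDNA, 150 nM each primer, SYBR Green, triplicate; comparative Ct vs β-actin; fold change enriched vs deficient diet; mean ± SEM, two-tailed unpaired t-test.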

Mus musculus [3] = experiment: Effect on Ugt1a6a gene expression in male PXR null mouse liver at 500 mg/kg for 7 to 14 days dosed through vitamin E-deficient base diet by qPCR method; type: ADME, organism-based; conditions: in vivo, po; in short: as §1
Mus musculus [4] = experiment: Effect on Ugt1a9 gene expression in male PXR-humanized mouse liver at 500 mg/kg for 7 to 14 days dosed through vitamin E-deficient base diet by qPCR method; type: ADME, organism-based; conditions: in vivo, po; in short: as §1
Mus musculus [5] = experiment: Induction of Cyp3a11 gene expression in male wild type mouse liver at 500 mg/kg for 7 to 14 days dosed through vitamin E-deficient base diet by qPCR method; type: ADME, organism-based; conditions: in vivo, po; in short: as §2
Mus musculus [6] = experiment: Effect on Ugt1a1 gene expression in wild type mouse liver at 500 mg/kg for 7 to 14 days dosed through vitamin E-deficient base diet by qPCR method; type: ADME, organism-based; conditions: in vivo, po; in short: as §1
Mus musculus [7] = experiment: Drug metabolism in male PXR-humanized mouse assessed as urinary alpha-carboxymethylbutylhydroxychroman glucuronide level at 500 mg/kg for 7 to 14 days dosed through vitamin E-deficient base diet by UPLC-ESI-QTOFMS method based metabolomics analysis; type: ADME, organism-based, Urine; conditions: in vivo, po
In short: (§3)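 Male mice from three weeks of age on vitamin E deficient diet; at eight weeks, 24 h predose urine in metabolic cages, then half switched to the same diet supplemented with 500 mg/kg DL-α-tocopheryl acetate. 24 h urine collected at nine and 10 weeks. Urinary metabolites quantitated by UPLC-MRM on triple-quadrupole MS against authentic standards and calibration curves, normalized to urinary creatinine (µmol/mmol creatinine); mean ± SEM, two-tailed unpaired t-test.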

Mus musculus [8] = experiment: Induction of Cyp2c39 gene expression in male PXR null mouse liver at 500 mg/kg for 7 to 14 days dosed through vitamin E-deficient base diet by qPCR method; type: ADME, organism-based; conditions: in vivo, po; in short: as §1
Mus musculus [9] = experiment: Induction of Cyp4f15 gene expression in wild type mouse liver at 500 mg/kg for 7 to 14 days dosed through vitamin E-deficient base diet by qPCR method; type: ADME, organism-based; conditions: in vivo, po; in short: as §2
Mus musculus [10] = experiment: Effect on Ugt2b5 gene expression in male PXR null mouse liver at 500 mg/kg for 7 to 14 days dosed through vitamin E-deficient base diet by qPCR method; type: ADME, organism-based; conditions: in vivo, po; in short: as §1
Mus musculus [11] = experiment: Induction of Cyp4f14 gene expression in wild type mouse liver at 500 mg/kg for 7 to 14 days dosed through vitamin E-deficient base diet by qPCR method; type: ADME, organism-based; conditions: in vivo, po; in short: as §2
Mus musculus [12] = experiment: Induction of Cyp4f16 gene expression in male PXR null mouse liver at 500 mg/kg for 7 to 14 days dosed through vitamin E-deficient base diet by qPCR method; type: ADME, organism-based; conditions: in vivo, po; in short: as §2
Mus musculus [13] = experiment: Effect on Ugt1a6a gene expression in wild type mouse liver at 500 mg/kg for 7 to 14 days dosed through vitamin E-deficient base diet by qPCR method; type: ADME, organism-based; conditions: in vivo, po; in short: as §1
Mus musculus [14] = experiment: Drug metabolism in male wild type mouse assessed as urinary alpha-carboxyethylhydroxychroman glucuronide level at 500 mg/kg for 7 to 14 days dosed through vitamin E-deficient base diet by UPLC-ESI-QTOFMS method based metabolomics analysis; type: ADME, organism-based, Urine; conditions: in vivo, po
Mus musculus [15] = experiment: Drug metabolism in male PXR null mouse assessed as urinary alpha-carboxyethylhydroxychroman glycine level at 500 mg/kg for 7 to 14 days dosed through vitamin E-deficient base diet by UPLC-ESI-QTOFMS method based metabolomics analysis; type: ADME, organism-based, Urine; conditions: in vivo, po; in short: as §3
Mus musculus [16] = experiment: Effect on Ugt1a10 gene expression in wild type mouse liver at 500 mg/kg for 7 to 14 days dosed through vitamin E-deficient base diet by qPCR method; type: ADME, organism-based; conditions: in vivo, po; in short: as §1
Mus musculus [17] = experiment: Effect on Ugt1a6b gene expression in male PXR-humanized mouse liver at 500 mg/kg for 7 to 14 days dosed through vitamin E-deficient base diet by qPCR method; type: ADME, organism-based; conditions: in vivo, po; in short: as §1
Mus musculus [18] = experiment: Effect on Ugt2b34 gene expression in male PXR-humanized mouse liver at 500 mg/kg for 7 to 14 days dosed through vitamin E-deficient base diet by qPCR method; type: ADME, organism-based; conditions: in vivo, po; in short: as §1
Mus musculus [19] = experiment: Effect on Ugt1a7c gene expression in male PXR-humanized mouse liver at 500 mg/kg for 7 to 14 days dosed through vitamin E-deficient base diet by qPCR method; type: ADME, organism-based; conditions: in vivo, po; in short: as §1
Mus musculus [20] = experiment: Effect on Ugt1a9 gene expression in wild type mouse liver at 500 mg/kg for 7 to 14 days dosed through vitamin E-deficient base diet by qPCR method; type: ADME, organism-based; conditions: in vivo, po; in short: as §1
Mus musculus [21] = experiment: Induction of Cyp4f14 gene expression in male PXR-humanized mouse liver at 500 mg/kg for 7 to 14 days dosed through vitamin E-deficient base diet by qPCR method; type: ADME, organism-based; conditions: in vivo, po; in short: as §2
Cyp2c55 [22] = experiment: Induction of Cyp2c55 gene expression in male PXR null mouse liver at 500 mg/kg for 7 to 14 days dosed through vitamin E-deficient base diet by qPCR method; type: ADME, organism-based; conditions: po, read-out: FC; in short: as §1
Mus musculus [23] = experiment: Induction of Cyp4f15 gene expression in male PXR null mouse liver at 500 mg/kg for 7 to 14 days dosed through vitamin E-deficient base diet by qPCR method; type: ADME, organism-based; conditions: in vivo, po; in short: as §2
Mus musculus [24] = experiment: Effect on Ugt1a6b gene expression in wild type mouse liver at 500 mg/kg for 7 to 14 days dosed through vitamin E-deficient base diet by qPCR method; type: ADME, organism-based; conditions: in vivo, po; in short: as §1
Mus musculus [25] = experiment: Effect on Ugt1a9 gene expression in male PXR null mouse liver at 500 mg/kg for 7 to 14 days dosed through vitamin E-deficient base diet by qPCR method; type: ADME, organism-based; conditions: in vivo, po; in short: as §1
Cyp2c37 = experiment: Induction of Cyp2c37 gene expression in male PXR-humanized mouse liver at 500 mg/kg for 7 to 14 days dosed through vitamin E-deficient base diet by qPCR method; type: ADME, organism-based; conditions: po, read-out: FC; in short: as §1
Mus musculus [26] = experiment: Drug metabolism in male wild type mouse assessed as urinary alpha-carboxyethylhydroxychroman glycine level at 500 mg/kg for 7 to 14 days dosed through vitamin E-deficient base diet by UPLC-ESI-QTOFMS method based metabolomics analysis; type: ADME, organism-based, Urine; conditions: in vivo, po
Mus musculus [27] = experiment: Drug metabolism in male PXR null mouse assessed as urinary alpha-carboxyethylhydroxychroman glucuronide level at 500 mg/kg for 7 to 14 days dosed through vitamin E-deficient base diet by UPLC-ESI-QTOFMS method based metabolomics analysis; type: ADME, organism-based, Urine; conditions: in vivo, po
Mus musculus [28] = experiment: Effect on Ugt2b5 gene expression in male PXR-humanized mouse liver at 500 mg/kg for 7 to 14 days dosed through vitamin E-deficient base diet by qPCR method; type: ADME, organism-based; conditions: in vivo, po; in short: as §1

CC(=O)Oc1c(C)c(C)c2c(c1C)CCC(C)(CCCC(C)CCCC(C)CCCC(C)C)O2 (racemic) [alpha-TOCHOPHERYL ACETATE]
fold induction (Cyp2c55 [1]): 2.9
Activity (Mus musculus [2]): Not Active
Activity (Mus musculus [3]): Not Active
Activity (Mus musculus [4]): Not Active
Activity (Mus musculus [5]): Active
Activity (Mus musculus [6]): Not Active
Drug metabolism (Mus musculus [7]): metabolite_detected
Activity (Mus musculus [8]): Not Active
Activity (Mus musculus [9]): Not Active
Activity (Mus musculus [10]): Not Active
Activity (Mus musculus [11]): Not Active
Activity (Mus musculus [12]): Not Active
Activity (Mus musculus [13]): Not Active
Drug metabolism (Mus musculus [14]): metabolite_detected
Drug metabolism (Mus musculus [15]): metabolite_detected
Activity (Mus musculus [16]): Not Active
Activity (Mus musculus [17]): Not Active
Activity (Mus musculus [18]): Not Active
Activity (Mus musculus [19]): Not Active
Activity (Mus musculus [20]): Not Active
Activity (Mus musculus [21]): Not Active
fold induction (Cyp2c55 [22]): 2.2
Activity (Mus musculus [23]): Not Active
Activity (Mus musculus [24]): Not Active
Activity (Mus musculus [25]): Not Active
fold induction (Cyp2c37): 2
Drug metabolism (Mus musculus [26]): metabolite_detected
Drug metabolism (Mus musculus [27]): metabolite_detected
Activity (Mus musculus [28]): Not Active
